Source: ChEMBL document CHEMBL5712078, “BRD9 Inhibition, Alone or in Combination with Cytostatic Compounds as a Therapeutic Approach in Rhabdoid Tumors” (Int J Mol Sci, 2017)
Activity calls are given as the source filed them. The calls are words filed in the database; no cut-off is given here.

Legend:
G-401 [1] = assay: Anti-proliferative activity against human G-401 cells assessed as cell viability incubated for 72 hrs by MTT assay; type: functional, cell-based; details: G-401, 72 h
Summary of the method: (§1)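 MTT proliferation assay. Cells were seeded at 3000 (BT16, KD, G401) or 5000 (BT12, Chla266) cells per well and drug was added after 24 h, final 0.001–100 µM. Read at 72 or 144 h; 144 h wells got fresh medium and drug on day 3. MTT for 3 h, formazan dissolved in isopropanol/0.04 N HCl, absorbance at 570/630 nm. Technical triplicates, ≥3 independent runs, IC50 derived.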

CHLA-266 [2] = assay: Anti-proliferative activity against human CHLA-266 cells assessed as cell viability incubated for 144 hrs by MTT assay; type: functional, cell-based; details: CHLA-266, 144 h; summary of the method: as §1
BT-12 [3] = assay: Anti-proliferative activity against human BT-12 cells assessed as cell viability incubated for 72 hrs by MTT assay; type: functional, cell-based; details: BT-12, 72 h; summary of the method: as §1
G-401 [4] = assay: Induction of cell cycle arrest in human G-401 cells assessed as accumulation of cells at G1 phase at 20 uM incubated for 72 hrs by flow cytometry analysis (reference value: 51.7+/-2%); type: functional
Summary of the method: (§2)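 72 h DAPI flow-cytometry cell-cycle assay. Chla266 in IMDM/20% FBS seeded at 30,000 cells/mL; G401 in DMEM/10% FBS at 10,000 cells/mL; 1 mL/well, 37 °C, 5% CO2. Next day the medium was replaced with inhibitor at final 0, 5, 10 or 20 µM. Cells were harvested, PBS-washed, and the G1 percentage was read. n ≥ 3, mean ± SD, one-way ANOVA vs control.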

BT-12 [5] = assay: Induction of cell cycle arrest in human BT-12 cells assessed as accumulation of cells at G1 phase at 5 uM incubated for 72 hrs by flow cytometry analysis (Rvb =69+/-1.9%); type: functional
Summary of the method: (§3)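 Cell cycle. Seeding and 72 h treatment as for the apoptosis assay, with I-BRD9 or BI-9564 at 0, 5, 10 or 20 µM final. A 100 µL cell suspension was stained with DAPI and read by flow cytometry. Percentage of cells in G1, n ≥3, mean ± SD, one-way ANOVA versus control.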

BT-12 [6] = assay: Induction of cell cycle arrest in human BT-12 cells assessed as accumulation of cells at G1 phase at 20 uM incubated for 72 hrs by flow cytometry analysis (reference value: 69+/-1.9%); type: functional; summary of the method: as §3
CHLA-266 [7] = assay: Induction of cell cycle arrest in human CHLA-266 cells assessed as accumulation of cells at G1 phase at 5 uM incubated for 72 hrs by flow cytometry analysis (reference value: 74.2+/-3.6%); type: functional; summary of the method: as §3
G-401 [8] = assay: Induction of cell cycle arrest in human G-401 cells assessed as accumulation of cells at G1 phase at 10 uM incubated for 72 hrs by flow cytometry analysis (Rvb =46.7+/-1.9 %); type: functional; summary of the method: as §2
G-401 [9] = assay: Induction of cell cycle arrest in human G-401 cells assessed as accumulation of cells at G1 phase at 20 uM incubated for 72 hrs by flow cytometry analysis (reference value: 46.7+/-1.9 %); type: functional; summary of the method: as §2
BT-12 [10] = assay: Induction of apoptosis in human BT-12 cells assessed as necrotic cells at 10 uM incubated for 72 hrs by flow cytometry analysis (reference value: 9.1+/-2.8 %); type: functional
Summary of the method: (§4)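 Annexin V/PI flow assay. G401 at 10,000 cells/mL and BT12 or Chla266 at 30,000 cells/mL were seeded in 12-well plates. Next day medium was replaced with medium holding I-BRD9 or BI-9564 at 0, 5, 10 or 20 µM final for 72 h. Cells were washed in PBS, stained with FITC-Annexin V and propidium iodide for 15 min in the dark at room temperature, then read by flow cytometry. Percentage of dead cells, n ≥3, mean ± SD, one-way ANOVA versus control.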

BT-12 [11] = assay: Induction of apoptosis in human BT-12 cells assessed as necrotic cells at 20 uM incubated for 72 hrs by flow cytometry analysis (Rvb= 9.1+/-2.8 %); type: functional; summary of the method: as §4
G-401 [12] = assay: Induction of apoptosis in human G-401 cells assessed as necrotic cells at 5 uM incubated for 72 hrs by flow cytometry analysis (Rvb= 5.7+/-1.9 %); type: functional; summary of the method: as §4
BT-12 [13] = assay: Anti-proliferative activity against human BT-12 cells assessed as inhibition cell growth incubated for 72 hrs in presence of carboplatin by MTT-based Chou-Talalay method; type: functional; details: BT-12, 72 h
Summary of the method: (§5)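 Combination MTT assay. I-BRD9 and carboplatin, doxorubicin or vincristine were given together at a fixed 10:1 ratio, with cytostatics 0.0001–10 µM final, added 24 h after seeding. MTT read-out at 570/630 nm after 3 h formazan solubilisation. Combination index from the Chou–Talalay median-effect method: CI <1 synergism, CI >1 antagonism. n ≥3.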

BT-12 [14] = assay: Anti-proliferative activity against human BT-12 cells assessed as inhibition cell growth incubated for 72 hrs in presence of doxorubicin by MTT-based Chou-Talalay method; type: functional; details: BT-12, 72 h; summary of the method: as §5
BT-12 [15] = assay: Synergistic cytotoxicity against human BT-12 cells assessed as combination index incubated for 72 hrs in presence of doxorubicin by MTT-based Chou-Talalay method; type: functional
Summary of the method: (§6)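 MTT combination assay. BT12 in IMDM/20% FBS at 5000 cells/well; G401 in DMEM/10% FBS. Drugs added 24 h after seeding, with I-BRD9 and cytostatic at a fixed 10:1 ratio (final ranges 0.001–100 µM and 0.0001–10 µM). After 72 h: MTT for 3 h, dissolved in isopropanol/0.04 N HCl, read at 570/630 nm. Technical triplicates, ≥3 independent runs; combination index by Chou–Talalay median-effect analysis.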

BT-12 [16] = assay: Synergistic cytotoxicity against human BT-12 cells assessed as combination index incubated for 72 hrs in presence of vincristine by MTT-based Chou-Talalay method; type: functional; summary of the method: as §6
G-401 [17] = assay: Anti-proliferative activity against human G-401 cells assessed as inhibition cell growth incubated for 72 hrs in presence of doxorubicin by MTT-based Chou-Talalay method; type: functional; details: G-401, 72 h; summary of the method: as §5
G-401 [18] = assay: Anti-proliferative activity against human G-401 cells assessed as inhibition cell growth incubated for 72 hrs in presence of vincristine by MTT-based Chou-Talalay method; type: functional; details: G-401, 72 h; summary of the method: as §5
G-401 [19] = assay: Synergistic cytotoxicity against human G-401 cells assessed as combination index incubated for 72 hrs in presence of carboplatin by MTT-based Chou-Talalay method; type: functional; summary of the method: as §6
G-401 [20] = assay: Synergistic cytotoxicity against human G-401 cells assessed as combination index incubated for 72 hrs in presence of vincristine by MTT-based Chou-Talalay method; type: functional; summary of the method: as §6
BT-12 [21] = assay: Induction of cell cycle arrest in human BT-12 cells assessed as accumulation of cells at G1 phase incubated for 72 hrs by flow cytometry analysis; type: functional, cell-based; details: dose 5-20 µM; summary of the method: as §3
CHLA-266 [22] = assay: Induction of apoptosis in human CHLA-266 cells assessed as necrotic cells incubated for 72 hrs by flow cytometry analysis; type: functional, cell-based; details: dose 5-20 µM; summary of the method: as §4
CHLA-266 [23] = assay: Cytotoxicity against human CHLA-266 cells assessed as change in cell viability at 5 to 20 uM treated for 72 hrs; type: functional, cell-based; details: dose 5-20 µM; summary of the method: as §4
CHLA-266 [24] = assay: Induction of apoptosis in human CHLA-266 cells assessed as necrotic cells at 5 uM incubated for 72 hrs by flow cytometry analysis (Rvb= 5.0+/-0.3 %)

`CCn1cc(-c2cccc(C(F)(F)F)c2)c2sc(C(=N)NC3CCS(=O)(=O)CC3)cc2c1=O` showed an IC50 (G-401 [1]) of 13.4 µM, an IC50 (CHLA-266 [2]) of 24.7 µM and an IC50 (BT-12 [3]) of 21.2 µM. For the same molecule, the Activity (G-401 [4]) was 65.5%, the Activity (BT-12 [5]) was 75% and the Activity (BT-12 [6]) was 85.6%. For the same molecule, the Activity (CHLA-266 [7]) was 79.5%, the Activity (G-401 [8]) was 67.1% and the Activity (G-401 [9]) was 78.1%. For the same molecule, the Activity (BT-12 [10]) was 17.6%, the Activity (BT-12 [11]) was 34.6% and the Activity (G-401 [12]) was 7.7%. For the same molecule, the IC50 (BT-12 [13]) was 40.9 µM, the IC50 (BT-12 [14]) was 0.94 µM and the CI (BT-12 [15]) was 0.42. The CI (BT-12 [16]) was 96.1, the IC50 (G-401 [17]) was 0.096 µM and the IC50 (G-401 [18]) was 0.008 µM. The CI (G-401 [19]) was 0.37, the CI (G-401 [20]) was 9 and the Activity (BT-12 [21]) was “Dose-Dependent Effect”. For the same molecule, the Activity (CHLA-266 [22]) was “Dose-Dependent Effect”, the Activity (CHLA-266 [23]) was “Active” and the Activity (CHLA-266 [24]) was 7.7%.
